# Assay results as given in ChEMBL document CHEMBL1165969, “Synthesis and cytotoxicity of novel indirubin-5-carboxamides” (Bioorg Med Chem, 2010).
# What was measured:
# [1] = target: Glycogen synthase kinase-3 beta (Homo sapiens, UniProt P49841); test: Inhibition of GSK3-beta assessed as residual activity at 10 uM after 80 mins by microplate scintillation counting
# [2] = Antiproliferative activity against human LXFL 529L cells after 3 days by sulforhodamine B assay; assay type: functional, cell-based; conditions: Homo sapiens, LXFL 529L, 72 h
# Outline: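 Cells kept at 37 °C in humidified 5% CO2 in RPMI 1640 with 10% heat-inactivated FBS, penicillin (100 units/mL) and streptomycin, and checked for mycoplasma. Seeded, grown 24 h, then exposed to drug for 3 days in serum-containing medium. Fixed with 50% TCA solution for 1 h at 4 °C, stained with 0.4% SRB, dye eluted in 10 mM Tris pH 10.5, read at 570 nm. Growth expressed as % T/C; IC50 derived.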
# [3] = target: Focal adhesion kinase 1 (Homo sapiens) (UniProt Q05397); test: Inhibition of FAK assessed as residual activity at 10 uM after 80 mins by microplate scintillation counting
# [4] = target: Cyclin-dependent kinase 4/cyclin D1 (Homo sapiens) (UniProt P11802+P24385); test: Inhibition of CDK4/Cyclin D1 assessed as residual activity at 10 uM after 80 mins by microplate scintillation counting; assay type: protein-complex assay
# [5] = target: Aurora kinase C (Homo sapiens) (UniProt Q9UQB9); test: Inhibition of Aurora C assessed as residual activity at 1 uM after 80 mins by microplate scintillation counting
# [6] = target: Tyrosine-protein kinase ABL1 (Homo sapiens) (UniProt P00519); test: Inhibition of ABL1 assessed as residual activity at 1 uM after 80 mins by microplate scintillation counting
# [7] = target: Serine/threonine-protein kinase B-raf (Homo sapiens) (UniProt P15056); test: Inhibition of B-Raf assessed as residual activity at 10 uM after 80 mins by microplate scintillation counting
# [8] = target: Muscle, skeletal receptor tyrosine-protein kinase (Homo sapiens) (UniProt O15146); test: Inhibition of MUSK assessed as residual activity at 1 uM after 80 mins by microplate scintillation counting
# [9] = target: Cyclin-dependent kinase 5/CDK5 activator 1 (Homo sapiens) (UniProt Q00535+Q15078); test: Inhibition of CDK5/p35 assessed as residual activity at 10 uM after 80 mins by microplate scintillation counting; assay type: protein-complex assay
# [10] = target: Serine/threonine-protein kinase Chk1 (Homo sapiens) (UniProt O14757); test: Inhibition of CHK1 assessed as residual activity at 1 uM after 80 mins by microplate scintillation counting
# [11] = target: T1, Cyclin-dependent kinase 1/cyclin B1 (Homo sapiens) (UniProt P06493+P14635); test: Inhibition of CDK1/Cyclin B1 assessed as residual activity at 1 uM after 80 mins by microplate scintillation counting; assay type: protein-complex assay
# [12] = target: RAF proto-oncogene serine/threonine-protein kinase (Homo sapiens) (UniProt P04049); test: Inhibition of RAF1 assessed as residual activity at 1 uM after 80 mins by microplate scintillation counting
# Outline: (§1)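 Kinase profiling was outsourced to a contract laboratory as a panel of 30 protein kinases. Each compound was tested at two concentrations, and residual kinase activity was recorded.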
# [13] = target: T1, Cyclin-dependent kinase 1/cyclin B1 (Homo sapiens); test: Inhibition of CDK1/Cyclin B1 assessed as residual activity at 10 uM after 80 mins by microplate scintillation counting; assay type: protein-complex assay
# [14] = target: Aurora kinase A (Homo sapiens) (UniProt O14965); test: Inhibition of Aurora A assessed as residual activity at 10 uM after 80 mins by microplate scintillation counting
# [15] = target: Proto-oncogene tyrosine-protein kinase receptor Ret (Homo sapiens) (UniProt P07949); test: Inhibition of RET assessed as residual activity at 1 uM after 80 mins by microplate scintillation counting; outline: as §1
# [16] = target: Epidermal growth factor receptor (Homo sapiens) (UniProt P00533); test: Inhibition of EGFR assessed as residual activity at 10 uM after 80 mins by microplate scintillation counting
# [17] = target: Tyrosine-protein kinase Fgr (Homo sapiens) (UniProt P09769); test: Inhibition of FGR assessed as residual activity at 10 uM after 80 mins by microplate scintillation counting
# [18] = target: Receptor tyrosine-protein kinase erbB-2 (Homo sapiens) (UniProt P04626); test: Inhibition of ERBB2 assessed as residual activity at 1 uM after 80 mins by microplate scintillation counting
# [19] = target: Tyrosine-protein kinase ABL1 (Homo sapiens) (UniProt P00519); test: Inhibition of ABL1 assessed as residual activity at 10 uM after 80 mins by microplate scintillation counting
# [20] = target: Platelet-derived growth factor receptor alpha (Homo sapiens) (UniProt P16234); test: Inhibition of PDGFRalpha assessed as residual activity at 10 uM after 80 mins by microplate scintillation counting
# [21] = target: T2, Cyclin-dependent kinase 2/cyclin E1 (Homo sapiens) (UniProt P24864+P24941); test: Inhibition of CDK2/Cyclin E assessed as residual activity at 1 uM after 80 mins by microplate scintillation counting; assay type: protein-complex assay
# [22] = Solubility in water by spectrophotometry; assay type: physicochemical
# [23] = target: T2, Cyclin-dependent kinase 2/cyclin E1 (Homo sapiens); test: Inhibition of CDK2/Cyclin E assessed as residual activity at 10 uM after 80 mins by microplate scintillation counting; assay type: protein-complex assay
# [24] = target: Tyrosine-protein kinase JAK2 (Homo sapiens) (UniProt O60674); test: Inhibition of JAK2 assessed as residual activity at 1 uM after 80 mins by microplate scintillation counting
# [25] = target: Proto-oncogene tyrosine-protein kinase receptor Ret (Homo sapiens) (UniProt P07949); test: Inhibition of RET assessed as residual activity at 10 uM after 80 mins by microplate scintillation counting; outline: as §1
# Chain of Proto-oncogene tyrosine-protein kinase receptor Ret (Homo sapiens) (P07949 whole entry): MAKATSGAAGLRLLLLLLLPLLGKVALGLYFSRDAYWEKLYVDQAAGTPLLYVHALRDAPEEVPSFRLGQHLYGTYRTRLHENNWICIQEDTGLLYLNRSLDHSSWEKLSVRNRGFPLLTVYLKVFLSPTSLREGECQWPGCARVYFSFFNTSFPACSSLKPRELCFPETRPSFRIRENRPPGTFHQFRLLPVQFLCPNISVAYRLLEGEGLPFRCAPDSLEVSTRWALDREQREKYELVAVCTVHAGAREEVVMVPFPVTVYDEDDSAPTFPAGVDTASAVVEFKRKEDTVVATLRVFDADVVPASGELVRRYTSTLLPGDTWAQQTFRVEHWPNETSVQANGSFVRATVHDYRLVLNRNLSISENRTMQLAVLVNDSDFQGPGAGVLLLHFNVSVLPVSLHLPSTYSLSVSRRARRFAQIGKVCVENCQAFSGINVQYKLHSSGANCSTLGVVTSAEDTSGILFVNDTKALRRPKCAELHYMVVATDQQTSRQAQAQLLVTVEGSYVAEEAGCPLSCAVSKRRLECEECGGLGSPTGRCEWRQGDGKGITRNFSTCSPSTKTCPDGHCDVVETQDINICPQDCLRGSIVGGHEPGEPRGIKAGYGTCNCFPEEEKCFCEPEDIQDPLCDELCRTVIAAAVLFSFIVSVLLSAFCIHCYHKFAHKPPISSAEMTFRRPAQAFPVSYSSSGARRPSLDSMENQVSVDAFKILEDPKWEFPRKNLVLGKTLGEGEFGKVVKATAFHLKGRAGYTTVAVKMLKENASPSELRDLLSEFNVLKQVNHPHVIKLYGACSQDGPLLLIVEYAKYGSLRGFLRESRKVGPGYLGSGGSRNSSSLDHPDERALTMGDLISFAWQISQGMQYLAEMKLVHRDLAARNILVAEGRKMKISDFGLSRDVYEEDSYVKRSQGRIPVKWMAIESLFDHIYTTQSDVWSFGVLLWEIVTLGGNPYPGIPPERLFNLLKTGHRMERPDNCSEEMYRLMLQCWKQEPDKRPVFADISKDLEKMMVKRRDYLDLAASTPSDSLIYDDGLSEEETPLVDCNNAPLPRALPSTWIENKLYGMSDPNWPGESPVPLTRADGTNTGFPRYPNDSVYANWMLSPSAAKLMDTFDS
# T1 sequence (P06493 whole entry, looked up): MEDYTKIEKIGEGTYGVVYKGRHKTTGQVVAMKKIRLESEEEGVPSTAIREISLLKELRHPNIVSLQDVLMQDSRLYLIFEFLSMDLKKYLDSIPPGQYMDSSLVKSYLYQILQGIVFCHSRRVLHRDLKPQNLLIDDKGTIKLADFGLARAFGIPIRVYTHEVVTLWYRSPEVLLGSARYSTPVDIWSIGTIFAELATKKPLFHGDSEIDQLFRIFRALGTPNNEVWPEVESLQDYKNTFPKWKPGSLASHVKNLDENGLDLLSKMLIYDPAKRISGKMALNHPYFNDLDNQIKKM
# T1 sequence (P14635 whole entry, looked up): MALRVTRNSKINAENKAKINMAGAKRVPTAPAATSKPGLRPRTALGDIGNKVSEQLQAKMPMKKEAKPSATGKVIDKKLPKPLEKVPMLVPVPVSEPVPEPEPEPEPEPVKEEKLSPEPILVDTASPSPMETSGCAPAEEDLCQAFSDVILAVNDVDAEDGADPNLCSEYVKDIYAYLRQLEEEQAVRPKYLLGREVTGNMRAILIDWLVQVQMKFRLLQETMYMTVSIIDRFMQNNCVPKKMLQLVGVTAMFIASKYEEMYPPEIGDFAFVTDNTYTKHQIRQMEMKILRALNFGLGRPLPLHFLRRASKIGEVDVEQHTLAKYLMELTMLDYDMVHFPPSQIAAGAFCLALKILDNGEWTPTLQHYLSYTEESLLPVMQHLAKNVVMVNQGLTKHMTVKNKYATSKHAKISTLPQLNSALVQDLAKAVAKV
# Chain of Tyrosine-protein kinase ABL1 (Homo sapiens) (P00519 whole entry): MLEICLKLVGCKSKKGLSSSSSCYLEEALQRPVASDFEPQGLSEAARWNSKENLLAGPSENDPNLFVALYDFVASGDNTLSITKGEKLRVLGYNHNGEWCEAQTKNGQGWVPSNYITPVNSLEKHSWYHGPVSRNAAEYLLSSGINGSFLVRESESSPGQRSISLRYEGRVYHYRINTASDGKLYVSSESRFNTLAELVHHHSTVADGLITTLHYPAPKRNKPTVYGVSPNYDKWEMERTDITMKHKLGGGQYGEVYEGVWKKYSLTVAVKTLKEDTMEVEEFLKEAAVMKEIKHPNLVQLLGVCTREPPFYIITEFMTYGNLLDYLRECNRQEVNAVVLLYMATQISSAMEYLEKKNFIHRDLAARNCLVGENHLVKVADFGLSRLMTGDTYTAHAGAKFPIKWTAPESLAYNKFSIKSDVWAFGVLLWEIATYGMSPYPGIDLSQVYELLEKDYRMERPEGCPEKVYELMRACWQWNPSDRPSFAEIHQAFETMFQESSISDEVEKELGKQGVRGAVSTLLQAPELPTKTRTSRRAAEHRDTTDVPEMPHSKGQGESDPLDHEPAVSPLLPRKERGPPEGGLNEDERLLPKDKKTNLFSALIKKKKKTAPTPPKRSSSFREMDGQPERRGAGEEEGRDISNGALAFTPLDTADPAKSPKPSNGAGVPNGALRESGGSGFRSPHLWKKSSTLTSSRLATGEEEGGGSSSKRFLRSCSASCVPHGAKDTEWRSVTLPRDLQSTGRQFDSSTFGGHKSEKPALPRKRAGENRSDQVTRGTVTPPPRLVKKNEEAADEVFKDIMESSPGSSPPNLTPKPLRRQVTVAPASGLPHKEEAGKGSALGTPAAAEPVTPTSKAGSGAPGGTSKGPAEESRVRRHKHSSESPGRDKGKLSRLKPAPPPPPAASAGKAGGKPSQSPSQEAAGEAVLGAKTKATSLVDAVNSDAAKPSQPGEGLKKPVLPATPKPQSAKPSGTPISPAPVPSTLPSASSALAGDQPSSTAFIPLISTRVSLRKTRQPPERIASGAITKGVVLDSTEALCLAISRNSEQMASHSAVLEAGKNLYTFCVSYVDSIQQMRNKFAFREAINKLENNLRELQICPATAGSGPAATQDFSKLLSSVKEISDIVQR
# Chain of Muscle, skeletal receptor tyrosine-protein kinase (Homo sapiens) (O15146 whole entry): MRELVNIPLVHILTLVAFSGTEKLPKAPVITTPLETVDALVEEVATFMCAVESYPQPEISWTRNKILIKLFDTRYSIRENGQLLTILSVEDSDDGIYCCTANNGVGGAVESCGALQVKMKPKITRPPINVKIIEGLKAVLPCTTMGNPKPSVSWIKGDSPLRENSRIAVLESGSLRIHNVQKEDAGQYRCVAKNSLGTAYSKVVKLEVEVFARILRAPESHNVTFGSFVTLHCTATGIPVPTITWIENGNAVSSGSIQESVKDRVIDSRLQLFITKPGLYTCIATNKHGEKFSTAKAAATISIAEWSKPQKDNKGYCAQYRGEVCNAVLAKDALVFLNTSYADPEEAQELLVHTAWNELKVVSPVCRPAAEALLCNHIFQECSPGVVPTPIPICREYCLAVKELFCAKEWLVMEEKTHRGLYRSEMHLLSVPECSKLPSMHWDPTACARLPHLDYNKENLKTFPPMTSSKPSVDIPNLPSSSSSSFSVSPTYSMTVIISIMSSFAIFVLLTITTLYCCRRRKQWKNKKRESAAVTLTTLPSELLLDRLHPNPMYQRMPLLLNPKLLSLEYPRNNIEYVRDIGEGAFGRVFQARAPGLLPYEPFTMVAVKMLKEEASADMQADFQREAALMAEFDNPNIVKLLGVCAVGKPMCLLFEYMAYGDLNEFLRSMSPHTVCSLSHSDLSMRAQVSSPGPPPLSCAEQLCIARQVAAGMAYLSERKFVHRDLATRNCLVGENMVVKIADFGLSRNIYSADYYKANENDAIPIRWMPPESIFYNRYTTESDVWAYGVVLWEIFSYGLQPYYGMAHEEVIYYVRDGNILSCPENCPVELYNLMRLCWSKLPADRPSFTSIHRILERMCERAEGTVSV
# Chain of Serine/threonine-protein kinase B-raf (Homo sapiens) (P15056 whole entry): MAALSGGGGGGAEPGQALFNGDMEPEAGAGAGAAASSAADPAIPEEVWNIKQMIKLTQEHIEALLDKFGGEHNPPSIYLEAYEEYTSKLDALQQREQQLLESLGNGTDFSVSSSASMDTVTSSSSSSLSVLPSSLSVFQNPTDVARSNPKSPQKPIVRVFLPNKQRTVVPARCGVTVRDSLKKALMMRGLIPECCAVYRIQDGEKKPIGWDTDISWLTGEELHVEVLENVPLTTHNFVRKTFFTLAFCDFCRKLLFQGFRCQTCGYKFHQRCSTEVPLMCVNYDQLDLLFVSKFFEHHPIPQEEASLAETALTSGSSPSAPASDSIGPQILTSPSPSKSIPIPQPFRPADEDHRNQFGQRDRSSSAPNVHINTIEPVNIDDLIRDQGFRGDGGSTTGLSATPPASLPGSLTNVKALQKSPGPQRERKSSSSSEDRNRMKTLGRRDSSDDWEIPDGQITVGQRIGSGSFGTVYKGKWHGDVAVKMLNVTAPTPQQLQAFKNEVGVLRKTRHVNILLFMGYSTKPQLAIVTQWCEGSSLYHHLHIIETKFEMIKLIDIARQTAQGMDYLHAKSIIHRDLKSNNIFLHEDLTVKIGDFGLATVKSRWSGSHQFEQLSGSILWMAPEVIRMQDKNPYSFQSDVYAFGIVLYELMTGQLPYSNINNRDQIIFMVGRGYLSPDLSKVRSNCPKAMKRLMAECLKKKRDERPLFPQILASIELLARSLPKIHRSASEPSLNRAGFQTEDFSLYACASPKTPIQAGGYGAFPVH
# Chain of Aurora kinase A (Homo sapiens) (O14965 whole entry): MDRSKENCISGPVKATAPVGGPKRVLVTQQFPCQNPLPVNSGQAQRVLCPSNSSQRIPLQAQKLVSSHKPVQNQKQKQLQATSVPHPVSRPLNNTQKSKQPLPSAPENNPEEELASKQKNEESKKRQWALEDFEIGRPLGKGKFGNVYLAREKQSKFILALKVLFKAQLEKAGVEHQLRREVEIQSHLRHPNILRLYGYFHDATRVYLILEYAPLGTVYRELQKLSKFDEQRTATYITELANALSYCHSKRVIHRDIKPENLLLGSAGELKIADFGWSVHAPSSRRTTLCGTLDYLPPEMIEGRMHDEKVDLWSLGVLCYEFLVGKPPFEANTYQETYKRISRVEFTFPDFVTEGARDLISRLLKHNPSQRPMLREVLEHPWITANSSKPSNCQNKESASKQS
structure (smiles),measurement,setting,value
CN1CCN(c2ccc(NC(=O)c3ccc4c(c3)/C(=C3/Nc5ccccc5C3=O)C(=O)N4)cc2)CC1,Activity,[1],6%
same,IC50,[2],540 nM
same,Activity,[3],92%
same,Activity,[4],18%
same,Activity,[5],83%
same,Activity,[6],88%
same,Activity,[7],106%
same,Activity,[8],81%
same,Activity,[9],16%
same,Activity,[10],106%
same,Activity,[11],79%
same,Activity,[12],94%
same,Activity,[13],23%
same,Activity,[14],63%
same,Activity,[15],78%
same,Activity,[16],43%
same,Activity,[17],< 50%
same,Activity,[18],99%
same,Activity,[19],26%
same,Activity,[20],31%
same,Activity,[21],63%
same,solubility,[22],520 µg/mL
same,Activity,[23],14%
same,Activity,[24],95%
same,Activity,[25],58%
